Hits are enriched below; roughly 4.1% of the tested compounds scored in any of these assays.
KCNK9 inh: inhibitors of human KCNK9 two-pore domain potassium channel. Q9NPC2. HEK293 KCNK9, FluxOR thallium flux fluorescence; stronger effect = lower value. B-score at 10 µM. 1.2% of 310,000 active. AID 488922;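 active means ratio B-score over 3 SD below the library mean, with starting fluorescence within 5 SD of its mean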;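 further: negative B-score means less thallium flux so channel inhibition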
Target sequence (Q9NPC2 whole entry, looked up, the tested form may be a part): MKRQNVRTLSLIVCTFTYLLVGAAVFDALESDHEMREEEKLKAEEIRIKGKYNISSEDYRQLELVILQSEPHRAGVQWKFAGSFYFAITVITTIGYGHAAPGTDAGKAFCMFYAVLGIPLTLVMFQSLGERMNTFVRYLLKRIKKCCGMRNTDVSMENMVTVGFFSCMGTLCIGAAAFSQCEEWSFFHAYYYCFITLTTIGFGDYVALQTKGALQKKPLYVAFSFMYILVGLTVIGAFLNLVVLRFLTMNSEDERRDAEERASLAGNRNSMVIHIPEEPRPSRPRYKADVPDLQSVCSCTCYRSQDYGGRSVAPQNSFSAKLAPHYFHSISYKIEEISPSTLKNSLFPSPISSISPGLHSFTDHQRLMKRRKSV
KCNK3 block: human KCNK3 channel inhibition, primary screen; CHO-KCNK3 thallium flux, FluxOR fluorescence; stronger effect = lower value; 0.84% of 340,000 active; B-score at 10 µM; AID 602410;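 active means B-score under library mean minus 4 SD, starting fluorescence ratio at most library mean plus 5 SD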;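 further: more negative B-score means stronger inhibition of thallium flux through KCNK3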
Target sequence (O14649 whole entry, looked up): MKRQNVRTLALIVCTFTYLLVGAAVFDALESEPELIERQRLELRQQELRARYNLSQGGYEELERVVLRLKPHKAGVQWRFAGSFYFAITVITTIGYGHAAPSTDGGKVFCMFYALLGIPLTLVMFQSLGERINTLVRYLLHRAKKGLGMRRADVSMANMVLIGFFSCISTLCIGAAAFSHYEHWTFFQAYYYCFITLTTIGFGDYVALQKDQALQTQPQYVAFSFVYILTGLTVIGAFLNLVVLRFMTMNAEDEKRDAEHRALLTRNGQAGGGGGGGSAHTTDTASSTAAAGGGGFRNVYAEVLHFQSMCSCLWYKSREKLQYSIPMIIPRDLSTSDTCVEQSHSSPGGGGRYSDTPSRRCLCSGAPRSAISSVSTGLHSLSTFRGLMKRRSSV
KCC2 mod: modulates chloride dependent transport by human KCC2. Q9H2X9. B-score of Tl+ flux slope (higher = more flux/activation; lower = inhibition) at 10 µM. AID 1456. KCC2 cells, thallium flux FluoZin-2 fluorescence. 2.2% of 190,000 active;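 active means thallium flux slope and its plate-corrected score both differing from the plate sample mean at a set confidence after two filtering rounds, in either direction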;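 further: slope of fluorescence scaled to starting intensity during 10 to 20 s after thallium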
hERG protect: compounds protecting human hERG from proarrhythmic drug block | 0.51% of 310,000 active | Q12809 | activation (rescue from dofetilide block), less the hit threshold, % at 10 µM | AID 1511 | CHO-hERG, FluxOR thallium flux, dofetilide IC70 present;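 active means activation above the mean of controls blocked by dofetilide plus 5 SD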;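 further: thallium influx through hERG after potassium depolarization seen as dye fluorescence rise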
KCNQ1 inh: blocks the human KCNQ1 potassium channel. P51787. CHO-K1 KCNQ1, FluxOR thallium flux fluorescence; stronger effect = higher value. B-score at 10 µM. 1.3% of 310,000 active. AID 2642;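 active means compounds whose thallium flux B-score, printed positive for inhibition, exceeds three library SD while starting fluorescence stays within three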;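 further: channel opened by potassium depolarization with thallium stimulus after 20 min compound exposure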
KCNQ1 pot: potentiates or activates the human KCNQ1 potassium channel | P51787 | CHO-K1 KCNQ1, thallium flux FluxOR fluorescence; stronger effect = higher value | B-score at 10 µM | 0.35% of 310,000 active;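 active means fluorescence ratio B-score, a plate-corrected score, at least three library SD, with initial intensity B-score within 5 SD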
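Medium – assay buffer, equal DMSO in all wells · Material – CHO-K1 cell line with stable KCNQ1 potassium channel expression · Signal – kinetic FluxOR thallium fluorescence, 10-s 1-Hz baseline, 110-s post-stimulus read · Compound – single concentration per compound, DMSO matched to controls · Schedule – 37 °C overnight plating, 90-min dark dye load, 20-min compound pretreatment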
KCC2 secondary: confirmation of human KCC2 transport modulators; shares compounds with KCC2 mod; HEK293-KCC2, thallium flux, FluoZin2 fluorescence; stronger effect = higher value; normalised thallium flux (F/F0 slope) at 10 µM; 15% of 3,700 active; AID 1713;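 active means thallium flux slope above the same plate's solvent-only control mean plus 3 SD; inconclusive means the two replicate wells disagree; inactive means no significant difference from solvent-only control wells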
KCC2 bumet counter: thallium flux persisting under bumetanide in KCC2 cells, counter-screen secondary assay | shares compounds with KCC2 mod | HEK293-KCC2 + bumetanide/ouabain, thallium flux FluoZin2; stronger effect = higher value | normalized thallium flux at 10 µM | 49% of 3,700 active | AID 1714;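 active means thallium entry rate above the same plate's blocked-transporter control wells by more than 3 SD; inconclusive means the two repeat wells disagree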;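 further: raw slope of fluorescence over initial fluorescence between 10 and 20 s after thallium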
KCC2 sec2: KCC2 (human) modulation, second secondary assay; shares compounds with KCC2 mod; HEK293-KCC2, thallium flux FluoZin2 fluorescence; actives lie on both sides; F/F0 rise rate, 10–20 s post-thallium; normalized thallium flux at 10 µM; 23% of 3,700 active;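 active means thallium flux slope more than 3 SD above or below the plate's solvent-only control mean, mostly below; inconclusive means the two repeat wells disagreed; inactive means no significant shift from solvent-only controls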
HEK293 Tl flux: parental HEK flux effect, counter-screen; 46% of 3,700 active; thallium flux rate (normalised fluorescence) at 10 µM; AID 1716; HEK293 parental cells, thallium flux FluoZin2, ouabain; baseline-ratio fluorescence slope, 10–20 s after thallium; shares compounds with KCC2 mod;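 active means thallium flux rate significantly above the same plate's solvent-only control wells, beyond their mean plus 3 SD; inconclusive means the two replicate wells gave conflicting results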
KCC2 ouabain: confirmation of human KCC2 modulators with ouabain; AID 1717; HEK293-KCC2, thallium flux FluoZin2 fluorescence; bidirectional: low = inhibitor, high = activator; raw Tl+ flux slope (below DMSO = inhibition, above = activation) at 10 µM; shares compounds with KCC2 mod; 48% of 3,700 active;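 active means thallium flux slope beyond 3 SD from same-plate DMSO control mean in most replicates, usually higher, sometimes lower; inconclusive means repeat tests gave conflicting results; inactive means no significant difference from controls in most replicates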;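 further: slope of initial-normalized fluorescence between seconds 10 and 20 after thallium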
HEK counter2: counter-screen for KCC2 modulators: effect in parental HEK293 cells. shares compounds with KCC2 mod. thallium flux FluoZin-2 fluorescence slope. thallium flux slope at 10 µM. 33% of 3,700 active;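 active means thallium flux slope above the same plate's solvent-control mean plus 3 SD in both duplicate wells; inconclusive means duplicate wells that disagreed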;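 further: run without ouabain in cells lacking the KCC2 cotransporter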
Hits are given with their value; 0 = inactive; ? = inconclusive; - = no result given.

SMILES	KCNK9 inh	KCNK3 block	KCC2 mod	hERG protect	KCNQ1 inh	KCNQ1 pot	KCC2 secondary	KCC2 bumet counter	KCC2 sec2	HEK293 Tl flux	KCC2 ouabain	HEK counter2
Cc1ccc(O)c(-c2cc(-c3ccccc3[N+](=O)[O-])[nH]n2)c1	0	0	0	0	0	0	-	-	-	-	-	-
O=C(NNc1nc2c(F)cc(F)cc2s1)C1COc2ccccc2O1 (stereo not drawn)	0	0	6	0	0	0	?	0.036	0	?	0.033	?
CCN(CC)CCn1c(=S)[nH]c2ccc(Br)cc2c1=O	0	0	17.4	0	0	0	0	0.0171	0	0.0112	0	?
CCCCCCn1c(-c2cccs2)n[nH]c1=S	0	0	45.6	7.9	0	0	0	0.0837	0.0678	0.0627	0.0673	0.0566
O=C(Nc1nc2c(Cl)cccc2s1)c1ccc(Br)o1	0	0	-	0	0	0	?	0.027	0	0.034	0.031	0.014
Cc1ccc(NC(=S)NNc2ncc(C(F)(F)F)cc2Cl)cc1	0	0	17	0	0	0	?	0.078	0	0.013	0.042	0.012
CCOc1ccc2[nH]c(C)c(CN3CCCCC3)c(=O)c2c1	0	0	-	0	0	0	-	-	-	-	-	-
COC(=O)c1ccc2c(=O)n(-c3ccc(OC)cc3)c(=S)[nH]c2c1	0	0	8.2	0	0	0	0	0.02	0	0.012	?	0
COc1ccc(-c2cc(C(=O)N3CCCCCC3)c3ccccc3n2)cc1	-	0	-	-	-	-	-	-	-	-	-	-
CN(c1ccccc1)S(=O)(=O)c1ccc(NC(=O)c2ccc(-c3ccccc3)cc2)cc1	0	0	0	0	0	0	-	-	-	-	-	-
COc1ccc(NC(=O)CCN2CCN(c3ccccc3F)CC2)c(OC)c1	0	0	-	0	0	0	-	-	-	-	-	-
COc1ccc(-c2cc(C)no2)cc1S(=O)(=O)N1CCOc2ccccc21	0	0	-	0	0	0	-	-	-	-	-	-
N#Cc1c(SCC(=O)O)nc(N2CCCCC2)c2c1CCCC2	0	0	-3.17	0	0	0	0	0	0	0	0	0
O=C(O)C1CCN(S(=O)(=O)c2ccc(N3CCOCC3)c([N+](=O)[O-])c2)CC1	0	0	0	0	0	0	-	-	-	-	-	-
N#C/C(=C\c1ccc(-c2ccccc2[N+](=O)[O-])o1)C(=O)Nc1nc(-c2cccs2)cs1	0	0	7.7	12	0	0	0	0.027	0	0.017	0.022	0.016
Cc1ccc(C(=O)NC(=S)Nc2c(C)ccc3nsnc23)cc1	0	0	8.67	0	0	0	0	0.0575	0	0.0234	0.0448	0.0129
CN1CCN(C(=S)NC(=O)c2ccc(Br)cc2)CC1	0	0	12	0	0	0	?	0.016	0	0.012	0.026	0
COc1ccccc1C(=O)NC(=O)COC(=O)CNC(=O)c1ccccc1F	-	0	-	-	-	-	-	-	-	-	-	-
O=S(=O)(Nc1ccccc1)C1CCCCC1	-	0	-	-	-	-	-	-	-	-	-	-
COc1cccc(N(CC(=O)NC2CC3CCC2C3)S(=O)(=O)c2ccccc2)c1 (stereo not drawn)	0	0	-	0	0	0	-	-	-	-	-	-
COc1ccc(C(C)=O)cc1CSc1nnc(-c2ccncc2)n1C	0	0	0	0	0	0	-	-	-	-	-	-
CCC1(CC)NC(=O)N(CC(=O)OCC(=O)Nc2ncc(Cl)cc2Cl)C1=O	0	0	-	0	0	0	-	-	-	-	-	-
CCN1C[C@@H]2[C@@H]3C(=O)N(C)C(=O)[C@@H]3[C@](CC)(C1=O)N2C(=O)c1ccc(C(C)(C)C)cc1	-	0	-	-	-	-	-	-	-	-	-	-
Cc1ccc(S(=O)(=O)N2CCC(C(=O)OCCOc3ccccc3)CC2)cc1C	0	0	-	0	0	0	-	-	-	-	-	-
O=C(NCCc1ccccn1)c1cncc(Br)c1	0	0	-	0	0	0	-	-	-	-	-	-
SMILES	KCNK9 inh	KCNK3 block	KCC2 mod	hERG protect	KCNQ1 inh	KCNQ1 pot	KCC2 secondary	KCC2 bumet counter	KCC2 sec2	HEK293 Tl flux	KCC2 ouabain	HEK counter2
O=C(CN1c2cccc3cccc(c23)S1(=O)=O)Nc1c(F)c(F)c(F)c(F)c1F	-	0	-	-	-	-	-	-	-	-	-	-
Cc1ccc(CNC(=O)CS(=O)Cc2nc(-c3ccccc3C)oc2C)cc1 (stereo not drawn)	0	0	0	0	0	0	-	-	-	-	-	-
O=c1c(O)c(-c2ccccc2)oc2cc(O)cc(O)c12	-	0	-	-	-	-	-	-	-	-	-	-
O=C(Cc1ccccc1)NNC(=S)NC(=O)c1cccs1	0	0	6.8	0	0	0	0	0.0137	0	0.0155	?	0.0181
[O-][n+]1c2ccccc2c2n1CCN1CCOC21c1ccc(Cl)cc1 (stereo not drawn)	-	0	-	-	-	-	-	-	-	-	-	-
Cc1ccccc1-c1nc(CS(=O)CC(=O)NCc2ccccc2)c(C)o1 (stereo not drawn)	0	0	-	0	0	0	0	?	0.024	0	?	0
CCOC(=O)N1CCN(C(=O)CCCn2c(=S)[nH]c3ccc(Br)cc3c2=O)CC1	0	0	8.69	0	0	0	0	0.00892	0	0.00974	0	0
O=C(Nc1ccccn1)c1cccc(S(=O)(=O)N2CCc3ccccc3C2)c1	0	0	-	0	0	0	-	-	-	-	-	-
O=C(NNc1nc(-c2ccccc2)cs1)c1ccco1	0	0	-6.16	0	0	0	?	?	0.019	?	0.0123	0
Cc1ccc(NC(=O)c2ccc3c(c2)C(=O)N(c2ccccc2C)C3=O)nc1	-	0	-	-	-	-	-	-	-	-	-	-
COc1ccc2ccn(S(=O)(=O)c3ccccc3)c2c1	0	0	-	0	0	0	-	-	-	-	-	-
CC(=O)Nc1ccc(S(=O)(=O)Nc2cccc(-c3nc4ccccc4o3)c2)cc1	0	0	-	0	0	0	0	?	0	0	0	0
O=C(OCC(=O)N1CCc2ccccc2C1)c1ccc(N2CCOCC2)c([N+](=O)[O-])c1	0	0	-4.3	0	0	0	0	0	0.022	0	?	0
CCCNC(=O)N1CCCC(C(=O)c2cccc(Cl)c2)C1 (stereo not drawn)	0	0	0	0	0	0	-	-	-	-	-	-
O=C(NC1CC1)c1cc2c(s1)-c1ccccc1OC2	0	0	-	0	0	0	0	0	0	0	0.017	0
